We go through six molecules from ChEMBL document CHEMBL1124340, “Acyclic analogues of 3'-azido-3'-deoxythymidine as potential antiviral agents. Nucleoside synthesis by Michael addition” (J Med Chem, 1989).

Structures are written as SMILES. Calls of active or inactive are those of the source. The rule behind the calls is not given here.

The species entered for one series is Homo sapiens. The experiment in a line: In vitro inhibitory activity against HIV-1 in human peripheral blood mononuclear cells at concentration 100 uM; Inactive. The class given is functional. In a few lines: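 Mitogen-stimulated PBM cells, three days old (10⁶ cells/mL), came from hepatitis- and HIV-1-seronegative donors. They were infected with HIV-1 strain LAV at about 100 TCID₅₀/mL. Compounds were added about 45 min post-infection and tested up to 100 μM. On day 5 the supernatant was clarified, virus pelleted, and reverse transcriptase activity measured. Cells came from three donors.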

In series [1] the test system is Vero. The experiment in a line: In vitro inhibitory activity against HSV-1 in vero cells in african green monkey at concentration 100 uM; IA is inactive. Format: functional, cell-based. The following applies: Chlorocebus sabaeus.
Series [2] can be described thus: Toxicity in Vero (African green monkey) cells at concentration 100 uM; compound was found nontoxic. The following applies: chlorocebus aethiops, in vitro.
Series [3] deals with Vero. The experiment in a line: In vitro inhibitory activity against HSV-2 in vero cells of african green monkey at concentration 100 uM; IA is inactive. Format: functional, cell-based. The following applies: Chlorocebus sabaeus.
The subject of series [4] is Vero. The experiment in a line: In vitro inhibitory activity against HSV-2 in vero cells in african green monkey at concentration 100 uM; Inactive. The class given is functional, cell-based. To be noted: Chlorocebus sabaeus.
A short description of series [5]: Toxicity in Vero (African green monkey) cells at concentration 100 uM; compound found nontoxic. To be noted: chlorocebus aethiops, in vitro.
The subject of series [6] is Vero. The experiment in a line: In vitro inhibitory activity against HSV-2 in Vero (African green monkey) cells at concentration 100 uM; Inactive. The following applies: Chlorocebus sabaeus.
Series [7] deals with Vero. Nature of the series: In vitro inhibitory activity against HSV-1 in Vero (African green monkey) cells at concentration 100 uM; Inactive. To be noted: Chlorocebus sabaeus.
In series [8] the test system is Vero. The experiment in a line: In vitro inhibitory activity against HSV-1 in vero cells in african green monkey at concentration 100 uM; Inactive. To be noted: Chlorocebus sabaeus. Format: functional, cell-based.
Series [9] relates to Vero. The experiment in a line: In vitro inhibitory activity against HSV-1 in vero cells of african green monkey at concentration 100 uM; Inactive. Format: functional, cell-based. The following applies: Chlorocebus sabaeus.
Series [10] can be described thus: Toxicity in Vero (African green monkey) cells at concentration 100 uM; compound found nontoxic. The following applies: chlorocebus aethiops, in vitro. The source holds these as a separate data set.
The subject of series [11] is Vero. The experiment in a line: In vitro inhibitory activity against HSV-2 in vero cells of african green monkey at concentration 100 uM; Inactive. Format: functional, cell-based. To be noted: Chlorocebus sabaeus.

Regarding `Cc1cn(C(CCO)SCCO)c(=O)[nH]c1=O` (stereo not drawn), the result in the series filed under Homo sapiens was inactive. Moreover, the Activity entry in the series with Vero [1] and with Vero [3] was “No activity” in each case. The Toxicity result in series [2] is given as “Non-toxic”.
On to `Cc1cn(C(CCO)OCCO)c(=O)[nH]c1=O` (stereo not drawn), for which the result in the series filed under Homo sapiens, in the series with Vero [4], with Vero [6], in the series with Vero [7] and in the series with Vero [8] was inactive. The Toxicity entry in series [5] was “Non-toxic”.
On to `COC(=O)COC(CC(=O)OC)n1cc(C)c(=O)[nH]c1=O` (stereo not drawn), for which the result in the series listed under Homo sapiens, in the series on Vero [4], with Vero [6], with Vero [7] and with Vero [8] was inactive. In [5], the Toxicity entry is “Non-toxic”.
With `COC(=O)/C=C/n1cc(C)c(=O)[nH]c1=O`, the outcome in the series on Vero [9] and in the series with Vero [11] was inactive. The Toxicity result in series [10] is given as “Non-toxic”.
With `COC(=O)CC(SCCO)n1cc(C)c(=O)[nH]c1=O` (stereo not drawn), the outcome in the series on Vero [9] and in the series on Vero [11] was inactive. Further, in series [10], the Toxicity entry is “Non-toxic”.
Take `Cc1cn(C(CCN=[N+]=[N-])OCCO)c(=O)[nH]c1=O` (stereo not drawn): the result in the series filed under Homo sapiens, in the series with Vero [4], in the series on Vero [6], in the series on Vero [7] and in the series with Vero [8] was inactive. The Toxicity entry in series [5] was “Non-toxic”.
